Experimental findings from ChEMBL document CHEMBL1140329, “Control of protein-protein interactions: structure-based discovery of low molecular weight inhibitors of the interactions between Pin1 WW domain and phosphopeptides” (J Med Chem, 2005) are described below.

Each structure is given as a SMILES string. Where a SMILES comes first, the peptide text is derived from it. [ ]: non-standard residue; d: D form. The star is where a group is joined. pT = C[C@@H](OP(=O)(O)O)[C@H](N)C(=O)O; Fmoc = O=C(OCC1c2ccccc2-c2ccccc21)*; Hydrocinnamoyl = O=C(CCc1ccccc1)*; ΔPro = O=C(O)[C@@H]1C=CCN1; Thz = O=C(O)[C@@H]1CSCN1; PhAc = O=C(Cc1ccccc1)*

Broadly, the Kd is the free concentration of one partner at which half of the binding sites on the other are occupied at equilibrium, for simple one-to-one binding. Low readings indicate tighter binding, high ones weaker binding.

Chain of Peptidyl-prolyl cis-trans isomerase NIMA-interacting 1 (Q13526 whole entry, the tested form may be a part): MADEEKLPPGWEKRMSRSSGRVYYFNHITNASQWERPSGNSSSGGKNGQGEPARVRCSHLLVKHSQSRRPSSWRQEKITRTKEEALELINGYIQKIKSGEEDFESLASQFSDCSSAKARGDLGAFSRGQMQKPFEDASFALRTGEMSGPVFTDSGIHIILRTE

The assay addresses Peptidyl-prolyl cis-trans isomerase NIMA-interacting 1 (Homo sapiens, UniProt Q13526). Briefly: Dissociation constant for human peptidyl-prolyl cis-trans isomerase NIMA-interacting 1. The method in brief: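 15N-labeled Pin1 WW domain (His6-tagged, expressed in E. coli BL21(DE3)) in 25 mM deuterated Tris-HCl pH 6.8, 50 mM NaCl, 5 mM DTT, 2.5 mM EDTA, 10% D2O; 600 MHz 1H-15N HSQC at 293 K. 50 μM protein titrated with ligand 0.025–1 mM final; chemical shift perturbations fitted to a single-site equation for KD.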
In turn, `NC(=O)[C@@H]1CCCN1C(=O)[C@H](CCCCNc1c(O)c(=O)c1=O)NC(=O)OCC1c2ccccc2-c2ccccc21` yielded a Kd of 540 µM. As for `C[C@@H](OP(=O)(O)O)[C@H](NC(=O)CCCCc1ccccc1)C(=O)N1CCC[C@H]1C(N)=O`, the figure is 48 µM. The value for `CC(=O)N[C@H](C(=O)N1CC(F)CC1C(N)=O)[C@@H](C)OP(=O)(O)O` (single isomer, unassigned) was 36 µM; that for `CC(=O)N[C@H](C(=O)N1CC(O)CC1C(N)=O)[C@@H](C)OP(=O)(O)O` (single isomer, unassigned) was 800 µM; that for `CC(=O)N[C@H](C(=O)N1CCC[C@@H]1C(N)=O)[C@@H](C)OP(=O)(O)O` was 100 µM. As for `C[C@@H](OP(=O)(O)O)[C@H](NC(=O)Cc1ccccc1)C(=O)N1CCC[C@H]1C(N)=O` (PhAc-[pT]-Pro-NH2), the figure is 35 µM; as for `CC(=O)N[C@H](C(=O)N1CC=C[C@H]1C(N)=O)[C@@H](C)OP(=O)(O)O` (Ac-[pT]-[ΔPro]-NH2), 18 µM. `C[C@@H](OP(=O)(O)O)[C@H](NC(=O)CCc1ccccc1)C(=O)N1CCC[C@H]1C(N)=O` (Hydrocinnamoyl-[pT]-Pro-NH2) displayed a Kd of 32 µM. This Kd is about 1.8-fold higher than that of the molecule before.

The molecule `CC(=O)N[C@H](C(=O)N1CCC1C(N)=O)C(C)OP(=O)(O)O` (single isomer, unassigned) yielded a Kd of 160 µM. The value for `NC(=O)[C@@H]1CCCN1C(=O)CC/N=c1\c(O)c(O)c1=O` was above 2000 µM; that for `C[C@@H](OP(=O)(O)O)[C@H](NC(=O)OCC1c2ccccc2-c2ccccc21)C(=O)N1CC=C[C@H]1C(N)=O` (Fmoc-[pT]-[ΔPro]-NH2) was 66 µM; that for `NC(=O)[C@@H]1CCCN1C(=O)[C@H](CCC/N=c1\c(O)c(O)c1=O)NC(=O)OCC1c2ccccc2-c2ccccc21` was 910 µM. The value for `NC(=O)[C@@H]1CCCN1C(=O)CCC(=O)O` was above 2000 µM. The value for `NC(=O)[C@@H]1CCCN1C(=O)CCCC(=O)O` was above 2000 µM. `C[C@@H](OP(=O)(O)O)[C@H](NC(=O)OCC1c2ccccc2-c2ccccc21)C(=O)N1CCC[C@H]1C(N)=O` (Fmoc-[pT]-Pro-NH2) came in with a Kd of 15 µM. That is a double-digit micromolar value. In turn, `CC(=O)N[C@H](C(=O)N1C[C@@H](F)C[C@H]1C(N)=O)[C@@H](C)OP(=O)(O)O` had a Kd of 420 µM. The value for `NC(=O)[C@@H]1CCCN1C(=O)CCP(=O)(O)O` was above 2000 µM; that for `CC(=O)N[C@H](C(=O)N1CCCCC1C(N)=O)C(C)OP(=O)(O)O` (single isomer, unassigned) was 140 µM; that for `CC(=O)N[C@@H](CCC(=O)O)C(=O)N1CCC[C@H]1C(N)=O` (Ac-Glu-Pro-NH2) was above 2000 µM. Molecule `C[C@@H](OP(=O)(O)O)[C@H](NC(=O)C(c1ccccc1)c1ccccc1)C(=O)N1CCC[C@H]1C(N)=O` gave a Kd of 38 µM. That is a double-digit micromolar value.

Molecule `NC(=O)[C@@H]1CCCN1C(=O)CCNS(=O)(=O)C(F)(F)F` displayed a Kd above 2000 µM.

Consider `C[C@@H](OP(=O)(O)O)[C@H](NC(=O)CCC(C)(c1ccc(O)cc1)c1ccc(O)cc1)C(=O)N1CC=C[C@H]1C(N)=O`, for which binding was put at a Kd of 5 µM. That is a single-digit micromolar value. Consider `CC(=O)N[C@H](C(=O)N1CSC[C@H]1C(N)=O)[C@@H](C)OP(=O)(O)O` (Ac-[pT]-[Thz]-NH2), for which binding was characterised by a dissociation constant (Kd) of 400 µM. `C[C@@H](OP(=O)(O)O)[C@H](NC(=O)CCCc1ccccc1)C(=O)N1CC=C[C@H]1C(N)=O` had a Kd of 28 µM. The value for `C[C@@H](OP(=O)(O)O)[C@H](NC(=O)CCCc1ccccc1)C(=O)N1CCC[C@H]1C(N)=O` was 30 µM.
